Results as given in ChEMBL document CHEMBL4152290, “1H-Benzo[d]imidazoles and 3,4-dihydroquinazolin-4-ones: Design, synthesis and antitubercular activity” (Eur J Med Chem, 2018).
Values after ≈ are worked out from the molar mass of the structure shown.

Tested on: Mycobacterium tuberculosis
Assay: Antitubercular activity against Mycobacterium tuberculosis H37Rv ATCC 27294 after 7 days by resazurin dye based assay
Assay type: functional
Settings: H37Rv ATCC 27294, 168 h
How it was run: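 Resazurin microtiter MIC in 7H9 with 10% ADC. Two-fold dilutions from 1 mg/mL DMSO stocks span 25.0–0.05, 10.0–0.02 or 0.02–0.0004 µg/mL, with 2.5% DMSO final. Inoculum is bead-declumped culture grown in 7H9/10% OADC/0.05% Tween 80, diluted to OD600 0.006. Plates run 7 days at 37 °C, then 0.01% resazurin for 48 h. MIC is the lowest concentration preventing the blue-to-pink change. Three independent tests.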

Compound	MIC [µM]
C[C@H](NC(=O)CSc1nc2ccccc2[nH]1)C1CCCCC1	> 31.5
COc1ccccc1NC(=O)CSc1nc2ccccc2[nH]1	> 31.9
COc1ccc(NC(=O)CSc2nc3ccccc3c(=O)[nH]2)cc1	> 29.3
CC1CCC(NC(=O)CSc2nc3ccccc3[nH]2)CC1 (stereo not drawn)	41.2 (≈ 12.5 µg/mL)
CCCCCCCc1ccc(NC(=O)CSc2nc3ccccc3[nH]2)cc1	> 65.5
C[C@H]1CC[C@H](NC(=O)CSc2nc3ccccc3[nH]2)CC1	16.5 (≈ 5.01 µg/mL)
O=C(CSc1nc2ccccc2[nH]1)NCc1ccccc1	> 33.6
C[C@H](NC(=O)CSc1nc2ccccc2c(=O)[nH]1)C1CCCCC1	> 28.9
O=C(CSc1nc2ccccc2c(=O)[nH]1)Nc1ccc(I)cc1	> 22.9
O=C(CSc1nc2ccccc2c(=O)[nH]1)Nc1ccc(F)cc1	> 30.4
O=C(CSc1nc(O)c2ccccc2n1)Nc1ccc([N+](=O)[O-])cc1	> 28.1
CCCc1ccc(NC(=O)CSc2nc3ccccc3c(=O)[nH]2)cc1	> 28.3
C[C@@H](NC(=O)CSc1nc2ccccc2c(=O)[nH]1)C1CCCCC1	> 28.9
CCCCCc1ccc(NC(=O)CSc2nc3ccccc3[nH]2)cc1	> 70.7
O=C(CSc1nc2ccccc2[nH]1)NC1CCCCC1	> 31.3
O=C(CSc1nc2ccccc2[nH]1)Nc1ccc2ccccc2c1	> 75
O=C(CSc1nc2ccccc2c(=O)[nH]1)Nc1ccccc1	> 32.1

Compound	MIC [µM]
NNC(=O)c1ccncc1 [ISONIAZID]	2.9 (≈ 0.398 µg/mL)
CCCCCc1ccc(NC(=O)CSc2nc3ccccc3c(=O)[nH]2)cc1	26.2 (≈ 10 µg/mL)
CN(C(=O)CSc1nc2ccccc2c(=O)[nH]1)C1CCCCC1	> 75.4
CC1CCCC(NC(=O)CSc2nc3ccccc3[nH]2)C1 (stereo not drawn)	> 33
O=C(CSc1nc2ccccc2c(=O)[nH]1)NCc1ccccc1	4.8 (≈ 1.56 µg/mL)
Cc1ccc(NC(=O)CSc2nc3ccccc3c(=O)[nH]2)cc1	> 30.7
O=C(CSc1nc(O)c2ccccc2n1)N1CCCCC1	> 33
O=C(CSc1nc2ccccc2c(=O)[nH]1)N[C@@H]1CCc2ccccc2C1	17.1 (≈ 6.25 µg/mL)
CC1CCCCC1NC(=O)CSc1nc2ccccc2[nH]1 (stereo not drawn)	> 33
O=C(CSc1nc2ccccc2c(=O)[nH]1)NC1CCCC1	2.07 (≈ 0.628 µg/mL)
O=C(CSc1nc2ccccc2[nH]1)Nc1ccc2c(c1)CCC2	> 29.6
O=C(CSc1nc(O)c2ccccc2n1)Nc1ccc(Br)cc1	> 25.6
O=C(CSc1nc2ccccc2c(=O)[nH]1)N[C@H]1CCc2ccccc2C1	> 27.4
O=C(CSc1nc2ccccc2c(=O)[nH]1)Nc1ccc(Cl)cc1	28.9 (≈ 9.99 µg/mL)
O=C(CSc1nc2ccccc2c(=O)[nH]1)Nc1ccc2ccccc2c1	> 27.7
O=C(CSc1nc2ccccc2[nH]1)NCC1CCCCC1	82.4 (≈ 25 µg/mL)
